Legend:
Plasmodium yoelii = experiment: Antimalarial activity against Plasmodium yoelii infected in Swiss mouse assessed as inhibition of beta-hematin formation in plasma after 16 hrs by spectrophotometric analysis; type: functional, organism-based
Method in brief: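 P. yoelii-infected male Swiss mice (15-20 g; 1×10^5 infected RBCs); blood at 50% parasitemia taken in 2.0% citrate, plasma used. Mix: 100 mM sodium acetate pH 5.1, 50 µL plasma, 100 µM hemin, 1–50 µg compound per 1.0 mL; 37 °C 16 h shaking, triplicate. Pellet washed (Tris-SDS, water), dissolved in NaOH, A400; IC50 by non-linear regression.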

[1] = Selectivity index, ratio of CC50 for african green monkey Vero cells to IC50 for Plasmodium falciparum 3D7; type: functional
Method in brief: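 SI = CC50 (Vero, MTT, 72 h) / IC50 against P. falciparum 3D7. […] Read-out SYBR Green I fluorescence (ex 485, em 530 nm), logistic regression, triplicate.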

[2] = Cytotoxicity against african green monkey Vero cells after 72 hrs by MTT assay; type: cell-based; details: chlorocebus sabaeus
Method in brief: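 Vero cells (1 × 10⁴) exposed to serial dilutions of test agents for 72 h; viability read by MTT. Three replicates; CC50 from non-linear regression of dose-response curves.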

Plasmodium falciparum [3] = experiment: Antiplasmodial activity against chloroquine-sensitive Plasmodium falciparum 3D7 after 72 hrs by SYBR green assay; type: functional, organism-based; details: 3D7, 72 h
Method in brief: (§1)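 Compounds dissolved in DMSO (5 mg/mL or 10 mM stock), two-fold serial dilutions. Asynchronous culture (>80% rings) at 1.0% cell suspension, 0.8% parasitemia, 72 h at 37 °C under 5% CO₂/air. Lysis buffer with 2× SYBR Green I added, 1 h at 37 °C. Fluorescence read at 485/530 nm. IC50 by logistic regression of dose-response curves, three replicates, chloroquine reference.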

Plasmodium falciparum [4] = experiment: Antiplasmodial activity against chloroquine-resistant Plasmodium falciparum K1 after 72 hrs by SYBR green assay; type: functional, organism-based; details: K1, 72 h; method in brief: as §1
[5] = Inhibition of H2O2-induced hemin degradation at 20 uM incubated for 10 mins prior to H2O2-induction measured after 30 mins by spectrophotometric analysis relative to control

SMILES	IC50 (Plasmodium yoelii) [µM]	Ratio CC50/IC50 [1]	CC50 at 72 h [2] [µM]	IC50 (Plasmodium falciparum [3]) [µM]	IC50 (Plasmodium falciparum [4]) [µM]	inhibition [5] [%]
O=c1cc2c3c(cc4c(c3o1)C[C@H](O)[C@@H](c1ccc(O)c(O)c1)O4)Oc1cc(O)c(O)cc1-2 [MURURIN A]	8.3	48.7	58.5	1.2	1.3	37.5
O=C1C[C@@H](c2ccc(O)c(O)c2)c2c(O)cc3c(c2O1)C[C@H](O)[C@@H](c1ccc(O)c(O)c1)O3	10.1	181.8	200	1.1	> 5	23
O=C(OC[C@H]1O[C@@H](Oc2ccc(O)cc2COC(=O)[C@@]2(O)[C@H](O)C=CC(=O)[C@@H]2O)[C@H](O)[C@@H](O)[C@@H]1O)c1ccccc1	> 50	32.9	118	3.6	> 5	–
COc1cc(-c2cc(=O)c3c(O)cc(O[C@@H]4O[C@H](CO)[C@@H](O)[C@H](O)[C@H]4O)cc3o2)ccc1O	> 50	45.4	200	4.4	> 5	–
O=C(OC[C@H]1O[C@@H](Oc2ccc(O)cc2CO)[C@H](O)[C@@H](O)[C@@H]1O)c1ccccc1 [POLIOTHYRSOSIDE]	> 50	16.8	136	8.1	> 25	–
CCN(CC)CCCC(C)Nc1ccnc2cc(Cl)ccc12 (stereo not given) [CHLOROQUINE]	7.7	–	126	–	–	53.5
O=C(O[C@H]1[C@H](Oc2ccc(O)cc2COC(=O)[C@@]2(O)[C@H](O)C=CC(=O)[C@@H]2O)O[C@H](CO)[C@@H](O)[C@@H]1O)c1ccccc1	> 50	17.6	77.3	4.4	> 5	–

From ChEMBL document CHEMBL2311266, “Isolation and identification of β-hematin inhibitors from Flacourtia indica as promising antiplasmodial agents” (Eur J Med Chem, 2013)
